Assays:
[1] = system: parental ACE1 cells; assay: Prostate cancer cells in vitro growth assay, parental ACE1; format: cell-based, canine; conditions: for effect on cell growth (sensitivity): three day growth assay in vitro
In short: (§1)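 Cells were seeded at 3000 cells/well and allowed to adhere overnight at 37°C, 5% CO2. Test compound or staurosporine was prepared as an 8-point, 3-fold DMSO series from a 10 mM stock, giving a final 500-fold dilution of stocks, in triplicate. After 3 days, growth was measured by CellTiter-Glo luminescence, normalised to the DMSO signal (% control), and IC50 was fitted against concentration.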

[2] = system: GFP-transfected ACE-1 cells; assay: Prostate cancer cells in vitro growth assay, GFP-transfected ACE-1; format: cell-based, canine; conditions: for effect on cell growth (sensitivity): three day growth assay in vitro
In short: as §1

[3] = system: LNCaP; assay: Prostate cancer cell growth in vitro, LNCaP; format: cell-based; conditions: data not shown
[4] = ref [4],[16],[19]; cited from earlier work
[5] = system: Human osteoclast precursors; assay: Osteoclast differentiation assay; format: cell-based; conditions: six days with CSF-1 and RANKL, up to 10 μM
In short: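 Human osteoclast precursors were cultured at 37°C, 5% CO2, with CSF-1 (33 ng/mL), RANKL (66 ng/mL) and test compound (up to 10 μM) or 0.2% DMSO for 6 days. After a medium change, cells were incubated 1 more day. Supernatant acid phosphatase (TRAP5b) was read at 405 nm. Results are expressed as percent inhibition relative to vehicle with or without CSF-1, from six independent experiments.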

[6] = Radiographic assessment of tumor-induced bone remodeling; format: in vivo, mouse
In short: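 In the femoral ACE-1 tumor model, compound-formulated chow (average 30 mg/kg/day) or control chow was given ad libitum from day 14 to study end, n=8/group. Radiographs were taken from day 14 and then every 7 days. In blinded analysis, bone lying outside the normal femur diameter (defined from naïve/sham mice) was traced with a mm-calibrated free-form tool. Mean area was calculated per group.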

[7] = Rat formalin test; format: in vivo; conditions: 30 mg/kg PO two hours before subplantar formalin; vs vehicle; p<0.05
In short: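 SD rats received test compound at 30 mg/kg or vehicle (0.5% HPMC/1% Tween 80/2.5% DMSO) orally, 2 h before subplantar formalin (0.05 mL, 1%). Hind paw licking time was recorded at 5-minute intervals for 30 minutes, covering the acute and inflammatory phases. Data are the average of two independent experiments with six rats per group per trial.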

[8] = system: PC-3; assay: Prostate cancer cell growth in vitro, PC-3; format: cell-based; conditions: data not shown
[9] = system: ACE-1 prostate cancer cells; assay: Radiographic number of cancer cell colonies and overall tumor burden; format: in vivo, mouse
In short: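 In the same chow-dosing femoral tumor model, radiographs of tumor-bearing femurs were analysed blind. Images were split into distal and proximal halves and enlarged. Each colony was numbered and traced, defined as a radio-translucent area bounded by radio-opaque woven bone. Colony number per region and total tumor area per femur were recorded, then averaged per treatment group.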

[10] = system: CD68+ macrophages and osteoclasts; assay: CD68+ cells in tumor-bearing bone sections; format: in vivo, mouse
In short: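 Mice received intramedullary femoral injection of GFP+ ACE-1 prostate cancer cells. From day 14 they were given test compound in chow (average 30 mg/kg/day) or control chow ad libitum, n=8/group. At day 65, 20 μm decalcified frozen bone sections were stained with rat anti-mouse CD68 (1:2,000), Cy3 secondary and DAPI. Two 400X confocal images were taken per section from three sections per animal, in GFP+ tumor areas. Blinded counts were made per μm3.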

[11] = Spontaneous guarding and flinching in prostate model of bone cancer; format: in vivo, mouse; conditions: 30 mg/kg/day in chow from day 14; days 56 and 63; vs vehicle; 2-min observation
[12] = three day growth assay, CellTiter-Glo
[13] = sustained administration 30 mg/kg/day in chow
[14] = 30 mg/kg/day in chow, distal and proximal ends of femur, vs vehicle, p<0.05

osteoclast differentiation (acid phosphatase activity, TRAP5b) [5]	Structure (SMILES)	effect on cell growth (sensitivity) [1]	effect on cell growth (sensitivity) [2]	effect on prostate cancer cell growth [3]	crossing of the blood brain barrier [4]	concentration up to which no effect on cell growth (not sensitive) [1, 12] [µM]	extra-periosteal bone formation (periosteal reaction area) ([6]; 30 mg/kg/day in chow from day 14, days 14–63, vs vehicle, p<0.05)	overall radio-opacity of tumor-bearing femur ([6]; 30 mg/kg/day in chow, vs prostate cancer + vehicle)	attenuation of tumor-induced bone remodeling [6, 13]	hind paw licking time, acute phase (0–5 minutes) [7]	hind paw licking time, inflammatory phase (10–30 minutes) [7]	effect on prostate cancer cell growth [8]	number of cancer cell colonies [9, 14]	total tumor burden area [9, 14]	attenuation of disease progression [9, 13]	viability of cancer cells in tumor cell colony ([10]; GFP+ prostate cancer cells in bone sections, day 65)	number of CD68+ cells per tissue volume ([10]; day 65 post-tumor cell injection, chronic treatment, vs vehicle, p<0.05)	time spent guarding tumor-bearing limb [11]	concentration up to which no effect on cell growth (not sensitive) [2, 12] [µM]
	CN[C@@H]1C[C@H]2O[C@@](C)([C@@H]1OC)n1c3ccccc3c3c4c(c5c6ccccc6n2c5c31)C(=O)NC4 [staurosporine, reference compound]	sensitive	sensitive																
	Cn1c(=O)n(-c2ccc(C(C)(C)C#N)cc2)c2c3cc(-c4cnc5ccccc5c4)ccc3ncc21 [BEZ-235, reference compound]	sensitive	sensitive																
inhibited	FC(F)(F)c1ccc(CNc2ccc(Cc3c[nH]c4ncc(Cl)cc34)cn2)cn1 [PLX3397]	did not affect		did not affect	does cross the blood brain barrier	> 10	significantly reduced	increase	approximately 50%	analgesic effects	analgesic effects	did not affect	significantly reduced	significantly reduced	approximately 50%	little effect	significantly reduced	reduced	> 10

— PMC4545688 (Pain, 2015)
